Assay results from publication PMC7571300 (ACS Pharmacology & Translational Science, 2020).
Read-outs that look alike come from different tables or passages of the source.

How the values were obtained:
SARS-CoV-2 = settings: at 10 μM; cited from earlier work
EV-A71 2A^pro [1] = target: T1, EV-A71 2A^pro (Enterovirus A71, UniProt B9VUU3); assay: FRET-based enzymatic assay; format: biochemical
T1 sequence (B9VUU3 863-1012): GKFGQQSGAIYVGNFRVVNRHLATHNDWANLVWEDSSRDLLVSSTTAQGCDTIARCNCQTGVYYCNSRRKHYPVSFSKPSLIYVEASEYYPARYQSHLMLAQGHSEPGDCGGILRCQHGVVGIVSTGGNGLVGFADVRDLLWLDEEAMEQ

in vitro = settings: human, CC50 (EV-A71 CPE assay conditions), RD cells, no virus, 37 °C, no MgCl2
EV-D68 2A^pro [2] = target: T2, EV-D68 2A^pro (Enterovirus D68, UniProt A0A097BW19); assay: FRET-based enzymatic assay; format: biochemical
T2 sequence (A0A097BW19 863-1009): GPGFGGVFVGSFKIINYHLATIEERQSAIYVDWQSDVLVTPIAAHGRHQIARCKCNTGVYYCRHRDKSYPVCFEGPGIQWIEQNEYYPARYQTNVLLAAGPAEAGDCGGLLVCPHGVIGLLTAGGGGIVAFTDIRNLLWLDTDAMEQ

EV-A71 3C^pro [3] = target: T3, EV-A71 3C^pro (Enterovirus A71, UniProt B9VUU3); assay: Thermal shift binding assay; settings: 4 mM DTT; 40 μM compound (shikonin 10 μM); 3 μM protease
How it was run: (§1)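 3Cpro (EV-A71/7D3 or EV-D68 US/KY/14–18953; codon-optimised, pET28b(+), BL21(DE3), 0.5 mM IPTG at 18 °C for 24 h, Ni-NTA purified) was used at 3 μM. Buffer was 50 mM Tris pH 7.0, 150 mM NaCl, 1 mM EDTA, 10% glycerol, with or without 4 mM DTT. Protease was preincubated with test compound or DMSO (30 °C, 30 min), then SYPRO orange (1×) added and a 20–90 °C ramp (0.05 °C/s) run. Tm came from a Boltzmann fit.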

EV-A71 2A^pro [4] = target: T1, EV-A71 2A^pro; assay: Thermal shift binding assay; settings: 4 mM DTT; 40 μM compound (shikonin 10 μM); 3 μM protease
How it was run: (§2)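 Codon-optimised 2Apro was expressed in E. coli from pET28b(+), from EV-A71/7D3 or EV-D68 US/KY/14–18953. Protease (3 μM) in 50 mM Tris pH 7.0, 150 mM NaCl, 10% glycerol, with or without 4 mM DTT, was preincubated with test compound or DMSO at 30 °C for 30 min. SYPRO orange (1×) was then added and fluorescence followed over 20–90 °C at 0.05 °C/s. Tm was taken as the transition mid log (Boltzmann model).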

SARS-CoV-2 M^pro [5] = target: T4, SARS-CoV-2 M^pro (Severe acute respiratory syndrome coronavirus 2, UniProt P0DTD1); assay: Thermal shift binding assay; settings: for Tm change, SARS-CoV-2 M^pro: 4 mM DTT, 40 μM compound (shikonin 10 μM), 3 μM protease
EV-D68 3C^pro [6] = target: T5, EV-D68 3C^pro (Enterovirus D68, UniProt A0A097BW19); assay: biochemical
T5 sequence (A0A097BW19 1550-1732): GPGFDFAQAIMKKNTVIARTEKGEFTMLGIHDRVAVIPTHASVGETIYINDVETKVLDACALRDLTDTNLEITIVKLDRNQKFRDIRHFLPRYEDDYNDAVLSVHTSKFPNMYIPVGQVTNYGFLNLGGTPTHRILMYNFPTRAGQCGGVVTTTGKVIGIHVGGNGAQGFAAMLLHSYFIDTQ

EV-D68 3C^pro [7] = target: T5, EV-D68 3C^pro; assay: Thermal shift binding assay; settings: for Tm change, EV-D68 3C^pro: 4 mM DTT, 40 μM compound (shikonin 10 μM), 3 μM protease
How it was run: as §1

EV-A71 3C^pro [8] = target: T3, EV-A71 3C^pro; assay: FRET-based enzymatic assay; format: biochemical
SARS-CoV-2 M^pro [9] = target: T4, SARS-CoV-2 M^pro; format: binding
SARS-CoV-2 PL^pro = SARS-CoV-2 PL^pro (Severe acute respiratory syndrome coronavirus 2, UniProt P0DTD1); assay: Thermal shift binding assay; settings: 4 mM DTT; 40 μM compound (shikonin 10 μM); 3 μM protease
How it was run: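 SARS-CoV-2 PLpro (ORF1ab 1564–1876, strain WIV04) was expressed from pET28b(+) in BL21(DE3) (0.5 mM IPTG, 18 °C, 24 h), Ni-NTA purified and eluted with 300 mM imidazole. Protein (3 μM) in 50 mM HEPES pH 7.5, 0.01% Triton X-100, with or without 4 mM DTT, sat with test compound or DMSO for 30 min at 30 °C. SYPRO orange (1×) was added and a 20–90 °C ramp at 0.05 °C/s applied. Tm was from a Boltzmann fit.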

EV-D68 2A^pro [10] = target: T2, EV-D68 2A^pro; assay: Thermal shift binding assay; settings: 4 mM DTT; 40 μM compound (shikonin 10 μM); 3 μM protease
How it was run: as §2

[11] = EV-A71 2A^pro IC50, with 4 mM DTT
[12] = EV-D68 2A^pro IC50, with 4 mM DTT
[13] = EV-D68 3C^pro IC50, with 4 mM DTT
[14] = EV-A71 3C^pro IC50, with 4 mM DTT

| Compound | Reduction of viral replication, viral titer reduction assay (SARS-CoV-2) | IC50 (EV-A71 2A^pro [1]; EV-A71 2A^pro IC50, no DTT) | IC50 (EV-A71 2A^pro [1]; [11]) | CC50 (in vitro) | IC50 (EV-D68 2A^pro [2]; EV-D68 2A^pro IC50, no DTT) | IC50 (EV-D68 2A^pro [2]; [12]) | Tm change, EV-A71 3C^pro (EV-A71 3C^pro [3]) | Tm change, EV-A71 2A^pro (EV-A71 2A^pro [4]) | Tm change, SARS-CoV-2 M^pro (SARS-CoV-2 M^pro [5]) | IC50 (EV-D68 3C^pro [6]; EV-D68 3C^pro IC50, no DTT) | IC50 (EV-D68 3C^pro [6]; [13]) | Tm change, EV-D68 3C^pro (EV-D68 3C^pro [7]) | IC50 (EV-A71 3C^pro [8]; EV-A71 3C^pro IC50, no DTT) | IC50 (EV-A71 3C^pro [8]; [14]) | Ligand binding to M^pro dimer (SARS-CoV-2 M^pro [9]; with 4 mM DTT, 10-40 μM drug) | Ligands bound per M^pro dimer (SARS-CoV-2 M^pro [9]; without DTT, 10-40 μM drug) | Tm change, SARS-CoV-2 PL^pro (SARS-CoV-2 PL^pro) | Tm change, EV-D68 2A^pro (EV-D68 2A^pro [10]) | also measured |
| --- | --- | --- | --- | --- | --- | --- | --- | --- | --- | --- | --- | --- | --- | --- | --- | --- | --- | --- | --- |
| CCCCCCNC(=O)n1cc(F)c(=O)[nH]c1=O [carmofur] | no significant antiviral effect | 12.9 ± 4.5 µM | > 60 µM | 47.2 µM | 6.4 ± 1.3 µM | > 60 µM | no Tm change | no Tm change | no Tm change | 0.3 µM | > 60 µM | no Tm change | 0.4 ± 0.2 µM | > 60 µM | moderate binding | up to three ligands per dimer | no Tm change | no Tm change | Tm increase, SARS-CoV-2 M^pro (SARS-CoV-2 M^pro [5]; absence of DTT, 40 μM compound): 4.76 °C; Tm increase, EV-D68 3C^pro (EV-D68 3C^pro [7]; absence of DTT, 40 μM compound): 0.87 °C |
| CCN(CC)C(=S)SSC(=S)N(CC)CC [disulfiram] | ~30% | 11.8 ± 2.1 µM | > 60 µM | 8.3 µM | 3.5 ± 0.5 µM | > 60 µM | no Tm change | no Tm change | no Tm change | 0.6 ± 0.1 µM | > 60 µM | no Tm change | 1 ± 0.6 µM | > 60 µM | completely disrupted | up to three | no Tm change | no Tm change | – |
| O=c1c2ccccc2[se]n1-c1ccccc1 [ebselen] | – | 5.9 ± 1.1 µM | > 60 µM | 17 µM | 3.6 ± 1 µM | > 60 µM | no Tm change | no Tm change | no Tm change | 0.1 µM | > 60 µM | no Tm change | 1.2 ± 0.7 µM | > 60 µM | – | – | no Tm change | no Tm change | Ligand binding to M^pro dimer (SARS-CoV-2 M^pro [9]): completely disrupted; Ligands bound per M^pro dimer (SARS-CoV-2 M^pro [9]): four |
| CC(C)=CC[C@@H](O)C1=CC(=O)c2c(O)ccc(O)c2C1=O [shikonin] | – | 36 ± 20.5 µM | > 60 µM | 0.8 µM | 37 ± 14.2 µM | > 60 µM | no Tm change | no Tm change | no Tm change | 1.2 ± 0.7 µM | > 60 µM | no Tm change | 0.5 ± 0.2 µM | > 60 µM | completely disrupted | up to four ligands per dimer | no Tm change | no Tm change | – |
| CCC[C@H](NC(=O)[C@@H]1[C@H]2CCC[C@H]2CN1C(=O)[C@@H](NC(=O)[C@@H](NC(=O)c1cnccn1)C1CCCCC1)C(C)(C)C)C(=O)C(=O)NC1CC1 [telaprevir] | – | 1.8 ± 0.9 µM | 1.3 µM | – | 0.1 µM | – | – | increased the Tm | – | – | – | – | – | – | – | – | – | increased the Tm | – |
| O=c1sn(-c2cccc3ccccc23)c(=O)n1Cc1ccccc1 [tideglusib] | no significant antiviral effect | 3.4 ± 2.9 µM | > 60 µM | 16.6 µM | 1.3 ± 0.7 µM | > 60 µM | no Tm change | no Tm change | no Tm change | 0.6 ± 0.3 µM | > 60 µM | no Tm change | 1.2 ± 0.1 µM | > 60 µM | did not bind | did not bind | no Tm change | no Tm change | – |
